Here are results for seven molecules from ChEMBL document CHEMBL1811772, “Identification of ostruthin from Peucedanum ostruthium rhizomes as an inhibitor of vascular smooth muscle cell proliferation” (J Nat Prod, 2011).

One data set deals with VSMC. Description: Antiproliferative activity against serum-stimulated primary rat aortic VSMC at 30 uM after 30 mins by resazurin conversion assay. The format is functional, tissue-based. The conditions noted are these: Aorta. A digest of the protocol:
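Primary rat aortic VSMC were serum-starved 24 h, pretreated 30 min with 30 μM sample or 0.1% DMSO vehicle, and stimulated 48 h with 10% calf serum. Resazurin (10 μg/mL, 2 h) conversion was read as fluorescence at ex 535/em 580 nm and expressed as fold over unstimulated vehicle cells. Mean ± SD, n = 3, ANOVA/Tukey.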

The next data set concerns A10. Kind of data set: Antiproliferative activity against rat A10. The format is functional, cell-based.
Data set [1] can be described thus: Cytotoxicity against primary rat aortic VSMC as cell viability at 30 uM by trypan blue exclusion assay (reference value: 98+/-2%). The conditions noted are these: primary rat aortic vascular smooth muscle cells (VSMC), read-out: Activity. The class given is cell-based.
The nature of data set [2]: Antiproliferative activity against serum-stimulated primary rat aortic VSMC after 30 mins by resazurin conversion assay. The format is functional, tissue-based. The conditions noted are these: Aorta. A digest of the protocol: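 Sprague–Dawley rat thoracic aorta VSMC were seeded at 1 × 10^4 cells/well, serum-starved 24 h, pretreated 30 min with sample or vehicle (final DMSO 0.1%), then stimulated 48 h with 10% calf serum. They were then washed and given 10 μg/mL resazurin for 2 h, with fluorescence read at ex 535/em 580 nm. Signals were normalized to unstimulated vehicle cells. IC50 was obtained by nonlinear regression; mean ± SD from ≥3 independent experiments.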

Data set [3] can be described thus: Antiproliferative activity in primary rat aortic VSMC assessed as inhibition of serum-induced DNA synthesis pretreated 30 mins prior serum addition measured after 20 hrs by BrdU incorporation assay. The conditions noted are these: Aorta.

Active and inactive are the calls of the source. The calls are words filed in the database; no cut-off is given here.

Consider `C/C=C(/C)C(=O)O[C@H](COc1c2ccoc2cc2oc(=O)ccc12)C(C)(C)O`, for which the result in the data set with VSMC was inactive.

Regarding `CC(C)(O)[C@H](O)COc1c2ccoc2cc2oc(=O)ccc12`, in the data set on VSMC, the outcome was inactive.

Regarding `CC(C)=CCOc1c2ccoc2cc2oc(=O)ccc12`, in the data set with VSMC, the outcome was inactive.

With `CC(C)=CCOc1c2occc2cc2ccc(=O)oc12`, the result with VSMC was inactive.

As to `CC1(C)O[C@H]1COc1c2ccoc2cc2oc(=O)ccc12`, the outcome in the data set with VSMC was inactive.

`COc1ccc2ccc(=O)oc2c1CC=C(C)C` [OSTHOLE] yielded an IC50 with A10 of 13.6 µM. The result in the data set on VSMC was inactive.

In the case of `CC(C)=CCC/C(C)=C/Cc1cc2ccc(=O)oc2cc1O` [OSTRUTHIN], in the data set with VSMC, the outcome was Active. The viability at 30 µM in data set [1] stood at 92%. Also, the IC50 in data set [2] came to 11 µM; in data set [3], 17 µM.
